CYP2C9 activ = activators of human CYP2C9 | hit rate 1.4% among 96,000 | activation factor at 5 µM | P11712 | recombinant CYP2C9, luciferin-H conversion, luminescence; hits give high values; factor 1 = untreated enzyme, 0 = blocked;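 active = activation factor of 2 or more for CYP2C9 at a 5 µM dose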
Target sequence (P11712 whole entry, looked up): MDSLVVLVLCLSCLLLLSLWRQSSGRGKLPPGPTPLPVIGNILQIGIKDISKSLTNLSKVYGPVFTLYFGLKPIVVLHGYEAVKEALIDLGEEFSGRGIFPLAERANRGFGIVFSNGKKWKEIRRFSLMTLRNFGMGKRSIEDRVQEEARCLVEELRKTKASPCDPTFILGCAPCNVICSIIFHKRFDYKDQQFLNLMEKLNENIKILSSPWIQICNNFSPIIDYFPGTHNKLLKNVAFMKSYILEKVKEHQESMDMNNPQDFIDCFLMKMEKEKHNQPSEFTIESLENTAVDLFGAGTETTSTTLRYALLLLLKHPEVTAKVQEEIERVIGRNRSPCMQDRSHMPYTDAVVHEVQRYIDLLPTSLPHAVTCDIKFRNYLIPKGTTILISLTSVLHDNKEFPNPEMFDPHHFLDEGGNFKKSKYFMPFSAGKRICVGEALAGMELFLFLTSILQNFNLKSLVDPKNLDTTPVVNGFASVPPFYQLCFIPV
CYP2C19 activ = cytochrome P450 2C19 (human) activation; recombinant CYP2C19, luciferin-H EGE luminescence; hits give high values; 0 = fully inhibited enzyme, 1 = untreated enzyme; AID 1025; 96,000 tested, under 10 active; P33261; activation factor at 5 µM;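 active = activation factor of at least 2 at 5 µM in the primary screen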
tolC growth inh = E. coli tolC mutant growth inhibition | E. coli BW25113 tolC mutant growth, OD615 | growth inhibition, % at 10 µM (by protocol) | hit rate 2.2% among 65,000 | AID 573;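 active = growth inhibition at or above a cutoff equal to the mean over every tested compound plus 3 SD, cut at about 60% in these data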;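 also: growth measured after 20 h incubation at 37 °C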
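Signal: optical density read at 615 nm; Assay system: E. coli ΔtolC::kan strain BW25113; Times: 20 h incubation with compound, 37 °C; Dosing: 10 µM final, single dose.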
Ecoli WT expand = E. coli BW25113 growth inhibition, expanded screen; AID 710; hit rate 0.15% among 98,000; OD600 absorbance; growth inhibition, % at 100 µM;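 active = growth inhibition above about 50% at one test dose, limit read from the data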;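 also: growth measured after 20 h incubation at 37 °C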
CYP2C9 inh = human CYP2C9 inhibition. hit rate 20% among 96,000. CYP2C9 Supersomes, luciferin-H conversion, luminescence. AID 777. inhibition, % at 5 µM. P11712;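 active = blocking of liver enzyme CYP2C9 beyond about 50% at 5 µM, limit read from the data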
CYP2C19 inhib = blocks human cytochrome P450 2C19 | P33261 | CYP2C19 Supersomes, luciferin-H EGE luminescence, 30 min | inhibition, % at 5 µM | hit rate 21% among 96,000 | AID 778;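 active = CYP2C19 inhibition above a set limit at 5 µM in the primary screen, cut at about 50% in these data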
Hits are given with their value. In the library only some 29% were active in any assay of this set; here they are far more common.

What do the screens show for `O=C(Nc1ccc(Br)cc1)c1ccc(N2C(=O)C3CC=C(Cl)CC3C2=O)cc1` (stereo not given)?
CYP2C9 activ: inactive; CYP2C19 activ: inactive; Ecoli WT expand: inactive; CYP2C9 inh: 74; CYP2C19 inhib: inactive

How did Cc1nc2c3c(-c4ccccc4)c(-c4ccccc4)oc3ncn2n1 do in these assays?
CYP2C9 activ: inactive; CYP2C19 activ: inactive; tolC growth inh: inactive; CYP2C9 inh: inactive; CYP2C19 inhib: inactive

How did CCCCn1c2nc3ccccc3nc2c2c(=O)n(CCC)cnc21 do in these assays?
CYP2C9 activ: inactive; CYP2C19 activ: inactive; tolC growth inh: inactive; Ecoli WT expand: inactive; CYP2C9 inh: inactive; CYP2C19 inhib: inactive

What do the screens show for `CCCn1c(N)c(C(=O)CSc2nnc(C3CC3)n2Cc2ccccc2)c(=O)[nH]c1=O`?
CYP2C9 activ: inactive; CYP2C19 activ: inactive; Ecoli WT expand: inactive; CYP2C9 inh: 58.6; CYP2C19 inhib: inactive

What do the screens show for `COC(=O)CN(n1cnnc1)S(=O)(=O)c1ccc(C)cc1`?
CYP2C9 activ: inactive; CYP2C19 activ: inactive; tolC growth inh: inactive; Ecoli WT expand: inactive; CYP2C9 inh: inactive; CYP2C19 inhib: inactive

Results for CN(C)S(=O)(=O)c1cccc(NC(=O)Cn2cnc3ccccc3c2=O)c1 ?
CYP2C9 activ: inactive; CYP2C19 activ: inactive; Ecoli WT expand: inactive; CYP2C9 inh: 84; CYP2C19 inhib: inactive

Results for O=C(Cn1cnc2ccccc2c1=O)NCCC(=O)Nc1ccc2c(c1)OCCO2 ?
CYP2C9 activ: inactive; CYP2C19 activ: inactive; tolC growth inh: inactive; Ecoli WT expand: inactive; CYP2C9 inh: 51; CYP2C19 inhib: inactive

Results for O=C(CN1CCOc2ccccc21)NCc1ccco1 ?
CYP2C9 activ: inactive; CYP2C19 activ: inactive; tolC growth inh: inactive; Ecoli WT expand: inactive; CYP2C9 inh: inactive; CYP2C19 inhib: inactive

What do the screens show for `CCOC(=O)C1CCCN(C/C(O)=C(\C#N)c2nc(-c3ccc(Cl)cc3)cs2)C1` (stereo not given)?
CYP2C9 activ: inactive; CYP2C19 activ: inactive; tolC growth inh: inactive; Ecoli WT expand: inactive; CYP2C9 inh: 58; CYP2C19 inhib: inactive

Results for Cc1ccc(C(=O)N/C(=C/c2ccco2)C(=O)Nc2cccc(C)c2)cc1 ?
CYP2C9 activ: inactive; CYP2C19 activ: inactive; Ecoli WT expand: inactive; CYP2C9 inh: 89.8; CYP2C19 inhib: 50.7

What do the screens show for `CCOc1cc(NC2CS(=O)(=O)CC2O)c(OCC)cc1NC(=O)c1ccccc1` (stereo not given)?
CYP2C9 activ: inactive; CYP2C19 activ: inactive; tolC growth inh: inactive; Ecoli WT expand: inactive; CYP2C9 inh: inactive; CYP2C19 inhib: inactive

Results for O=C(NCc1ccco1)c1nn2c(C(F)(F)F)cc(-c3cccs3)nc2c1Br ?
CYP2C9 activ: inactive; CYP2C19 activ: inactive; Ecoli WT expand: inactive; CYP2C9 inh: 73; CYP2C19 inhib: inactive

Results for C/C(=C(\C#N)C(=O)NCc1ccccc1)N(C)C ?
CYP2C9 activ: inactive; CYP2C19 activ: inactive; Ecoli WT expand: inactive; CYP2C9 inh: inactive; CYP2C19 inhib: inactive

How did Cc1ccc(CSc2nnc(-c3ccncc3)n2CC2CCCO2)cc1 (stereo not given) do in these assays?
CYP2C9 activ: inactive; CYP2C19 activ: inactive; Ecoli WT expand: inactive; CYP2C9 inh: inactive; CYP2C19 inhib: 60

Results for O=C(c1ccc(Br)s1)N1CCN(C/C=C/c2ccccc2)CC1 ?
CYP2C9 activ: inactive; CYP2C19 activ: inactive; Ecoli WT expand: inactive; CYP2C9 inh: inactive; CYP2C19 inhib: inactive

Results for CCc1nnc(NC(=O)C(C)N2C(=O)C3C4C=CC(C4)C3C2=O)s1 (stereo not given) ?
CYP2C9 activ: inactive; CYP2C19 activ: inactive; tolC growth inh: inactive; Ecoli WT expand: inactive; CYP2C9 inh: inactive; CYP2C19 inhib: inactive

How did COCCCNc1nc2ccccc2nc1NS(=O)(=O)c1cccs1 do in these assays?
CYP2C9 activ: inactive; CYP2C19 activ: inactive; tolC growth inh: inactive; Ecoli WT expand: inactive; CYP2C9 inh: 94; CYP2C19 inhib: inactive

What do the screens show for `CCOC(=O)c1cnn(-c2ccccc2)c1-n1cccc1C(=O)C(=O)Nc1ccccc1C(F)(F)F`?
CYP2C9 activ: inactive; CYP2C19 activ: inactive; Ecoli WT expand: inactive; CYP2C9 inh: 65.4; CYP2C19 inhib: 53.9

Bioassay records from PubChem BioAssay.
